Data: ChEMBL document CHEMBL1949640, “Discovery of substituted biphenyl oxazolidinone inhibitors of cholesteryl ester transfer protein” (ACS Med Chem Lett, 2011)
pIC50: −log10 of the molar value.

Legend:
[1] = Oral bioavailability in mouse; assay type: ADME, organism-based; conditions: in vivo
Mus musculus = organism: Mus musculus; assay: (§1) Clearance in mouse; assay type: ADME, organism-based; conditions: in vivo
[2] = Volume of distribution in mouse; assay type: ADME, organism-based; conditions: in vivo
[3] = molecular target: T1, Cholesteryl ester transfer protein (Homo sapiens, UniProt P11597); assay: Inhibition of CETP-mediated BODIPY-labeled cholesteryl ester transfer after 45 mins by FRET analysis
T1 sequence (P11597 whole entry): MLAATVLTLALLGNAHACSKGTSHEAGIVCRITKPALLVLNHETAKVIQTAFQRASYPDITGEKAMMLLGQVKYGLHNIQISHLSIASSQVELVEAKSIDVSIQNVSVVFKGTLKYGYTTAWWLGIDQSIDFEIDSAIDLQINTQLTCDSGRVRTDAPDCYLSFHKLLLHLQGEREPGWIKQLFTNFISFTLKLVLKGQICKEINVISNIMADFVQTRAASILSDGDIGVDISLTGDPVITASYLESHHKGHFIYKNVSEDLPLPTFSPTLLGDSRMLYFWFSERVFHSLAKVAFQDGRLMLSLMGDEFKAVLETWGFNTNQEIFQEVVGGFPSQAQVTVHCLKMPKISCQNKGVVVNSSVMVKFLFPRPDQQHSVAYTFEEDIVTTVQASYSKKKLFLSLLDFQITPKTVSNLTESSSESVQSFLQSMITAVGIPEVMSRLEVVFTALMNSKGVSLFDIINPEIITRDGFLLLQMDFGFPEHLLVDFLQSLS
Procedure, shortened: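 Fluorescence transfer assay of cholesteryl ester transfer by CETP. IC50 taken from 10-point titrations, reported as the average of three or more titrations, the average of two, or a single titration.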

[4] = molecular target: T2, Cholesteryl ester transfer protein (Homo sapiens) (UniProt P11597); assay: Inhibition of CETP-mediated BODIPY-labeled cholesteryl ester transfer at 100 uM after 45 mins by FRET analysis
T2 sequence (whole entry): T1 sequence (P11597 whole entry)

[5] = as §1; assay type: ADME, organism-based; conditions: in vivo

What does the source list for `COc1ccc(C(C)C)cc1-c1ccc(C(F)(F)F)cc1CN1C[C@@H](c2cc(C(F)(F)F)cc(C(F)(F)F)c2)OC1=O`?
bioavailability [1]: 4%; clearance (Mus musculus): 31.6 mL/min/kg; Vd [2]: 3.4 L/kg

With `COc1ccc(C(C)C)cc1-c1ccc(C(F)(F)F)cc1CN1CC(c2cc(C(F)(F)F)cc(C(F)(F)F)c2)OC1=O` (racemic) as the compound, how does the pIC50 [3] read?
The pIC50 was 6.88.

With `COc1ccc(C(C)C)cc1-c1ccc(C(F)(F)F)cc1CN1C[C@H](c2ccccc2)OC1=O` as the compound, how does the pIC50 [3] read?
The pIC50 was 4.43.

With `COc1ccc(C(C)C)cc1-c1ccc(C(F)(F)F)cc1CN1C(=O)OCC1c1cc(C(F)(F)F)cc(C(F)(F)F)c1` (racemic) as the compound, how does the pIC50 [3] read?
Its pIC50 is 4.85.

For `COc1ccc(C(C)C)cc1-c1ccc(C(F)(F)F)cc1CN1C[C@H](c2cc(C(F)(F)F)cc(C(F)(F)F)c2)OC1=O`, which inhibition [4] is on record?
The inhibition was under 50%.

With `COC(=O)N(Cc1ccccc1)Cc1cc(C(F)(F)F)ccc1-c1cc(C(C)C)ccc1OC` as the compound, how does the pIC50 [3] read?
The pIC50 was 4.56.

With `COc1ccc(C(C)C)cc1-c1ccc(C(F)(F)F)cc1CN1C[C@@H](c2ccccc2)OC1=O` as the compound, how does the pIC50 [3] read?
Its pIC50 is 6.53.

Which bioavailability [1] does the source give for `COC(=O)N(Cc1cc(C(F)(F)F)cc(C(F)(F)F)c1)Cc1cc(C(F)(F)F)ccc1-c1cc(C(C)C)ccc1OC` here?
Its bioavailability is 5%.

And the clearance [5]?
Its clearance is 12.8 mL/min/kg.

What about the Vd [2] of the same compound?
Its Vd is 3.3 L/kg.
